Experimental data reported in ChEMBL document CHEMBL1949593, “Stilbene-chalcone hybrids: design, synthesis, and evaluation as a new class of antimalarial scaffolds that trigger cell death through stage specific apoptosis” (J Med Chem, 2012).
Active and inactive are the calls of the source.

Legend:
[1] = tested on: Plasmodium falciparum; experiment: Growth inhibition of ring stage chloroquine-sensitive Plasmodium falciparum 3D7 at 6 uM treated for 48 hrs followed by washout measured after 48 hrs by Giemsa staining; assay type: functional, organism-based
In short: (§1)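 Highly synchronized 3D7 cultures were exposed by stage: rings 48 h, trophozoites 24 h, schizonts 8 h. After a media wash, cultures grew 48 h in drug-free complete RPMI, in triplicate. Giemsa smears were read by counting 3000 cells per stage; pycnotic parasites were scored nonviable. Inhibition is percent of drug-free control.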

[2] = tested on: Plasmodium falciparum; experiment: Antimalarial activity against ring stage chloroquine-resistant Plasmodium falciparum INDO infected in human O positive erythrocytes after 48 hrs by SYBR green 1 fluorescence assay; assay type: functional, organism-based
In short: (§2)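 Ring-stage cultures were sorbitol-synchronized in O+ human erythrocytes in RPMI 1640 with 0.5% Albumax, hypoxanthine and gentamicin, then plated at 2% hematocrit and 1% parasitemia. Drugs were tested at 0–100 μM (final DMSO 0.4%) in triplicate for 48 h at 37 °C under 5% O2/5% CO2/90% N2. Read-out was SYBR Green I (ex 497/em 520 nm). IC50 was read visually as 50% growth inhibition, with chloroquine as control.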

[3] = tested on: Plasmodium falciparum; experiment: Antimalarial activity against chloroquine-sensitive Plasmodium falciparum 3D7 assessed as inhibition of schizonts growth at 6 uM treated for 8 hrs followed by washout measured after 48 hrs by Giemsa staining; assay type: functional, organism-based
In short: (§3)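 Highly synchronized 3D7 schizonts were exposed to drug for 8 h under normal culture conditions, alongside untreated controls. After a media wash, cultures were incubated for 48 h with or without drug. Giemsa-stained thin smears were examined microscopically for parasitemia and stage, and compared with control.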

[4] = tested on: Plasmodium falciparum; experiment: Growth inhibition of chloroquine-sensitive Plasmodium falciparum 3D7 trophozoites at 6 uM treated for 24 hrs following washout incubated for 48 hrs in drug free medium by Giemsa staining; assay type: functional, organism-based; in short: as §1
[5] = tested on: Plasmodium falciparum; experiment: Antimalarial activity against ring stage chloroquine-resistant Plasmodium falciparum Dd2 infected in human O positive erythrocytes after 48 hrs by SYBR green 1 fluorescence assay; assay type: functional, organism-based; conditions: Dd2, 48 h; in short: as §2
[6] = tested on: Plasmodium falciparum; experiment: Induction of internucleosomal fragmentation in chloroquine-sensitive Plasmodium falciparum 3D7 trophozoites at 6 uM at 24 hrs by Hoechst 33342 staining; assay type: functional, organism-based
In short: (§4)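 3D7 trophozoite cultures were treated 18 or 24 h, and ring cultures 24, 42 or 48 h. Parasites were stained with Hoechst 33342 for 10 min at room temperature, washed with PBS, and smeared. Condensed or fragmented chromatin (blue, 460 nm) was viewed by fluorescence microscopy.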

[7] = Therapeutic index, ratio of IC50 for […] cells to IC50 for ring stage chloroquine-sensitive Plasmodium falciparum 3D7; assay type: cell-based; conditions: mouse, read-out: Ratio IC50
In short: (§5)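 HeLa or L929 fibroblasts were seeded at 10^4 cells per well in RPMI with 10% FBS, left overnight, then exposed 24 h at 37 °C, 5% CO2. MTT was added for 3 h; formazan was dissolved in DMSO and read at 570 nm. IC50 came from dose–response curves. Index = IC50(mammalian)/IC50(Pf 3D7, SYBR Green assay).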

[8] = Inhibition of Plasmodium falciparum falcipain-2 using benzyloxycarbonyl-Phe-Arg-7-amino-4-methyl coumarin hydrochloride as substrate preincubated for 10 mins prior substrate addition by fluorimetric assay
In short: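 Recombinant falcipain-2 (2 μg) was preincubated 10 min at room temperature with or without compound, in triplicate. Buffer was 100 mM sodium acetate pH 5.5 with 10 mM DTT and 1% final DMSO. Z-Phe-Arg-AMC was then added at 10 μM final. AMC release was read at ex 355/em 460 nm. IC50 was taken by visual matching of 50% inhibition.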

[9] = tested on: Plasmodium falciparum; experiment: Growth inhibition of chloroquine-sensitive Plasmodium falciparum 3D7 trophozoites at 6 uM treated for 18 hrs followed by washout measured after 54 hrs by Giemsa staining; assay type: functional, organism-based
[10] = tested on: Plasmodium falciparum; experiment: Growth inhibition of chloroquine-sensitive Plasmodium falciparum 3D7 trophozoites at 6 uM treated for 24 hrs following washout incubated for 48 hrs in drug free medium by SYBR green 1-based fluorescence assay; assay type: functional, organism-based
In short: (§6)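 Stage-specific exposure of synchronized 3D7: rings 48 h, trophozoites 24 h, schizonts 8 h. Drug was removed by media wash and cultures grew 48 h drug-free, in a separate triplicate set. Growth was read by SYBR Green I fluorescence and expressed as percent inhibition relative to drug-free control.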

[11] = tested on: Plasmodium falciparum; experiment: Induction of apoptosis in chloroquine-sensitive Plasmodium falciparum 3D7 trophozoites assessed as chromatin condensation at 6 uM at 18 hrs by Hoechst 33342 staining; assay type: functional, organism-based; in short: as §4
[12] = tested on: Plasmodium falciparum; experiment: Induction of apoptosis in ring stage chloroquine-sensitive Plasmodium falciparum 3D7 assessed as disruption of mitochondrial membrane potential at 6 uM by JC-1 staining; assay type: functional, organism-based
In short: (§7)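 3D7 ring cultures were treated 24, 42 or 48 h, and trophozoite cultures 18 or 24 h. Parasites were stained with JC-1 for 20 min at 37 °C and viewed as wet mounts by fluorescence microscopy. Red-orange aggregate signal (590 nm) indicates intact ΔΨm; green monomer signal (525 nm) indicates dissipation.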

[13] = tested on: Plasmodium falciparum; experiment: Induction of apoptosis in chloroquine-sensitive Plasmodium falciparum 3D7 trophozoites assessed as disruption of mitochondrial membrane potential at 6 uM by JC-1 staining; assay type: functional, organism-based; in short: as §7
[14] = tested on: Plasmodium falciparum; experiment: Antimalarial activity against ring stage chloroquine-sensitive Plasmodium falciparum 3D7 infected in human O positive erythrocytes after 48 hrs by SYBR green 1 fluorescence assay; assay type: functional, organism-based; conditions: 3D7, 48 h
In short: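 P. falciparum 3D7 in O+ human erythrocytes in complete RPMI with Albumax at 37 °C under 5% O2/5% CO2. Culture was sorbitol-synchronized to rings and plated at 2% hematocrit, 1% parasitemia. Drug range was 0–100 μM with 0.4% final DMSO, in triplicate. After 48 h, SYBR Green I fluorescence was read (ex 497/em 520 nm). IC50 was taken by visual matching of 50% growth inhibition.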

[15] = tested on: Plasmodium falciparum; experiment: Antimalarial activity against chloroquine-sensitive Plasmodium falciparum 3D7 assessed as merozoites egress at 6 uM treated for 8 hrs followed by washout measured after 48 hrs by Giemsa staining; assay type: functional, organism-based; in short: as §3
[16] = tested on: Plasmodium falciparum; experiment: Growth inhibition of ring stage chloroquine-sensitive Plasmodium falciparum 3D7 at 6 uM treated for 48 hrs following washout incubated for 48 hrs in drug free medium by SYBR green 1-based fluorescence assay; assay type: functional, organism-based; in short: as §6
[17] = tested on: Plasmodium falciparum; experiment: Induction of apoptosis in ring stage chloroquine-sensitive Plasmodium falciparum 3D7 assessed as nuclear condensation at 6 uM at 24 hrs by Giemsa staining; assay type: functional, organism-based
[18] = Resistance index, ratio of IC50 for ring stage chloroquine-resistant Plasmodium falciparum INDO to IC50 for ring stage chloroquine-sensitive Plasmodium falciparum 3D7; assay type: functional
[19] = tested on: Plasmodium falciparum; experiment: Induction of apoptosis in ring stage chloroquine-sensitive Plasmodium falciparum 3D7 assessed as chromatin fragmentation at 6 uM at 18 hrs by Hoechst 33342 staining; assay type: functional, organism-based
[20] = tested on: Plasmodium falciparum; experiment: Growth inhibition of chloroquine-sensitive Plasmodium falciparum 3D7 schizonts at 6 uM treated for 8 hrs following washout incubated for 48 hrs in drug free medium by Giemsa staining; assay type: functional, organism-based; in short: as §1
[21] = tested on: Plasmodium falciparum; experiment: Inhibition of RBC invasion of chloroquine-sensitive Plasmodium falciparum 3D7 schizonts at 6 uM treated for 8 hrs followed by washout measured after 48 hrs by Giemsa staining; assay type: functional, organism-based; in short: as §3
[22] = tested on: Plasmodium falciparum; experiment: Induction of apoptosis in ring stage chloroquine-sensitive Plasmodium falciparum 3D7 assessed as chromatin condensation at 6 uM at 18 hrs by Hoechst 33342 staining; assay type: functional, organism-based
[23] = tested on: Plasmodium falciparum; experiment: Induction of internucleosomal fragmentation in ring stage chloroquine-sensitive Plasmodium falciparum 3D7 at 6 uM at 24 hrs by Hoechst 33342 staining; assay type: functional, organism-based; in short: as §4
[24] = tested on: Plasmodium falciparum; experiment: Reduction in parasitemia of chloroquine-sensitive Plasmodium falciparum 3D7 trophozoites at 6 uM after 48 hrs by Giemsa staining; assay type: functional, organism-based
[25] = Resistance index, ratio of IC50 for ring stage chloroquine-resistant Plasmodium falciparum Dd2 to IC50 for ring stage chloroquine-sensitive Plasmodium falciparum 3D7; assay type: functional
[26] = tested on: Plasmodium falciparum; experiment: Induction of apoptosis in chloroquine-sensitive Plasmodium falciparum 3D7 trophozoites assessed as chromatin fragmentation at 6 uM at 18 hrs by Hoechst 33342 staining; assay type: functional, organism-based; in short: as §4
[27] = tested on: Plasmodium falciparum; experiment: Growth inhibition of chloroquine-sensitive Plasmodium falciparum 3D7 schizonts at 6 uM treated for 8 hrs following washout incubated for 48 hrs in drug free medium by SYBR green 1-based fluorescence assay; assay type: functional, organism-based; in short: as §6
[28] = Therapeutic index, ratio of IC50 for human HeLa cells to IC50 for ring stage chloroquine-sensitive Plasmodium falciparum 3D7; assay type: cell-based; conditions: read-out: Ratio IC50; in short: as §5
[29] = tested on: Plasmodium falciparum; experiment: Induction of apoptosis in chloroquine-sensitive Plasmodium falciparum 3D7 trophozoites assessed as nuclear condensation at 6 uM at 24 hrs by Giemsa staining; assay type: functional, organism-based
[30] = tested on: Plasmodium falciparum; experiment: Reduction in parasitemia of ring stage chloroquine-sensitive Plasmodium falciparum 3D7 at 6 uM after 48 hrs by Giemsa staining; assay type: functional, organism-based

COc1cc(OC)c(OC)cc1/C=C/C(=O)c1ccc(/C=C/c2cc(OC)c(O)c(OC)c2)cc1
0.64: Ratio IC50 [18]
active: growth inhibition (GI) [1] | growth inhibition (GI) [4] | Activity [6] | growth inhibition (GI) [9] | growth inhibition (GI) [10] | Activity [11] | Activity [12] | Activity [13] | growth inhibition (GI) [16] | Activity [17] | Activity [19] | Activity [22] | Activity [24] | Activity [26] | Activity [29] | Activity [30]
45.5: selectivity ratio [7]
42.3: selectivity ratio [28]
inactive: growth inhibition (GI) [3] | inhibition [15] | growth inhibition (GI) [20] | inhibition [21] | Activity [23] | growth inhibition (GI) [27]
6.4 µM: IC50 [5]
2.2 µM: IC50 [14]
2.9: Ratio IC50 [25]
1.4 µM: IC50 [2]
37.5 µM: IC50 [8]
